For series [1] the following is noted: study did not use labelled OT; cited from earlier work.
The conditions of series [2]: used as correction in blood contamination formula; cited from earlier work.
The conditions of series [3]: statement in discussion, no reference given; cited from earlier work.
Series [4] is described as follows: d5 OT pharmacokinetics in plasma and CSF after IN and IV administration. The class given is in vivo, rhesus monkeys (Macaca Mulatta). The settings on record: for Drug targeting efficiency percentage (DTE%), single monkey: 80 IU d5 OT IN vs IV, AUC0-60 min, individual monkey. The procedure, abridged:
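Rhesus monkeys sedated IM: ketamine (10 mg/kg), dexdomitor (0.01 mg/kg), glycopyrrolate 0.01 mg/kg i.m.; 80 IU deuterated test compound given IN or IV (1 mL normal saline, leg vein), IN saline control, counterbalanced weekly sessions. Blood and CSF drawn pre-dose and 10–60 min. Samples acetonitrile-precipitated, SPE-cleaned at pH 3.0, LC-MS/MS. Non-compartmental AUC0–60, Cmax, Tmax; bioavailability and DTE from AUC ratios.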

Take `CC[C@H](C)[C@@H]1NC(=O)[C@H](Cc2ccc(O)cc2)NC(=O)[C@@H](N)CSSC[C@@H](C(=O)N2CCC[C@H]2C(=O)N[C@@H](CC(C)C)C(=O)NCC(N)=O)NC(=O)[C@H](CC(N)=O)NC(=O)[C@H](CCC(N)=O)NC1=O` [OT, Oxytocin]: the “Fraction of OT crossing the BBB” value in series [1] is “~ .002%”. Moreover, in series [2], the “Fraction of OT that is not protein bound” value was 0.7.

atosiban: in series [3], the “Passage of the BBB” value is listed as “does not pass the BBB”.

With d5-oxytocin [d5 OT], the entries for the “Drug targeting efficiency percentage (DTE%), single monkey” value in series [4] (first of 4 values listed), in series [4] (second of 4 values listed) and in series [4] (third of 4 values listed) were 33.6%, 50.5% and 154.6%, respectively. Besides, the “Bioavailability post IN administration for plasma and CSF” value in series [4] (100 x (AUC IN/AUC IV), 80 IU d5 OT, plasma and CSF, values only in words) is recorded as “similar, albeit low”.
